Screens: PubChem BioAssay, several laboratories
Only some compounds are listed: those with a hit (about 3.1% of all), similar ones and a draw of the others.
HSF-1 act: increases HSF-1 driven luciferase reporter signal | activation, % at 9 µM | NIH3T3-HGL HSF-1 luciferase reporter, MG132, 8 h; 100% = twice DMSO control signal | 1.7% of 300,000 active;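 active means mean replicate activation of at least 50% with a set share of replicates each reaching 50%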;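 further: 0% = median of the neutral control wells and 100% = twice that signal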
HKDC1 inhibitor: inhibitors of human hexokinase HKDC1 | Q2TB90 | recombinant HKDC1, G6PDH/diaphorase resazurin coupled fluorescence | inhibition, % at 20 µM | 0.16% of 340,000 active | AID 493160;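 active means inhibition above about 35% when tested at 20 µM, limit read from the data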;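 further: plate controls were DMSO wells with enzyme for no effect and DMSO wells lacking enzyme for full effect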
Target sequence (Q2TB90 whole entry, looked up): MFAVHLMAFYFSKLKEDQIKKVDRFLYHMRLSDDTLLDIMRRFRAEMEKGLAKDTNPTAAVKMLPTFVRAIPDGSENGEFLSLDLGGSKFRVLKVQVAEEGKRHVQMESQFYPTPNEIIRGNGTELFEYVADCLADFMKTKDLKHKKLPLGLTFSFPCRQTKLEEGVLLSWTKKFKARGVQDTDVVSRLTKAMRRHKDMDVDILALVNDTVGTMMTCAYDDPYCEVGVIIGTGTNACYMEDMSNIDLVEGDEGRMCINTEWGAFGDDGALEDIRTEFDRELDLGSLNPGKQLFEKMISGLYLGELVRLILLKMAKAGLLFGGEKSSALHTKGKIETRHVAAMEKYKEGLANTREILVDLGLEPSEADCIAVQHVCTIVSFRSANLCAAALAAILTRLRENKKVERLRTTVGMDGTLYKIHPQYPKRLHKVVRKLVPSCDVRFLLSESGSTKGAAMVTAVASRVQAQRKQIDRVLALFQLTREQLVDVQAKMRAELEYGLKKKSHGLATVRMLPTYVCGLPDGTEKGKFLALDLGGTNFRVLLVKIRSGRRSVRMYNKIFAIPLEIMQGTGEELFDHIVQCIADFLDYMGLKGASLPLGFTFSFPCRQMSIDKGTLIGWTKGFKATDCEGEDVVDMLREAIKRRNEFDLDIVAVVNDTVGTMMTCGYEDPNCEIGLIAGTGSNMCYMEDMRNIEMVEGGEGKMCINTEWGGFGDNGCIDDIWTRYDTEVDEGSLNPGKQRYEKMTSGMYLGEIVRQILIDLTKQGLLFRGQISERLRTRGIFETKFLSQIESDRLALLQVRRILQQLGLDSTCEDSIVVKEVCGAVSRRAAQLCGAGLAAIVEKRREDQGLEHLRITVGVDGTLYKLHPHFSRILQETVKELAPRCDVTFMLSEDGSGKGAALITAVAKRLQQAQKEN
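Material: recombinant HKDC1 hexokinase; Amount: HKDC1 at 5 µg/mL; Medium: Tris pH 8.0 buffer with MgCl2, Tween-20, BSA, BME; Schedule: 90 min reaction incubation at room temperature, dark; Technique: coupled resazurin fluorescence, excitation 525 nm, emission 613 nm.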
HSP90 refold inh: HSP90 refolding inhibition in rabbit reticulocyte lysate. luciferase refolding luminescence, 3 h. inhibition, % at 5.6 µM. 0.91% of 290,000 active. AID 1789;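 active means inhibition above the screen-wide mean plus 3 SD, computed separately per campaign, cut at about 16% in these data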;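 further: 0% = DMSO wells and 100% = 60 µM geldanamycin wells; inhibitors lower the luminescence because luciferase stays unfolded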
Hsp70 activator: transcriptional activators of Hsp70 | AID 1203 | activation, % at 10 µM | 0.04% of 200,000 active | HeLa Hsp70 promoter luciferase reporter, luminescence; scaled: vehicle 0, proteasome-inhibitor control 100%;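 active means activation above the mean across all tested compounds plus 3 SD, cutoff set per campaign, cut at about 5.5% in these data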;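 further: 100% = MG132 at 30 µM as the positive control and 0% = DMSO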
TbHK1 inh: T. brucei hexokinase 1 inhibition; recombinant TbHK1, G6PDH-coupled NADH A340; inhibition, % at 10 µM; 0.11% of 220,000 active;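 active means inhibition of 50% or more in the single-dose primary screen; inactive means inhibition below 50%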
HSF1 inh: HSF1 inhibition | NIH3T3-HGL HSE-luciferase, MG132-induced, luminescence 8 h; stronger effect = lower value | activity change, negative = inhibition, % at 7.5 µM (by protocol) | 0.77% of 300,000 active | AID 2098;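 active means more than half of replicate wells show activity change below -50%, luminescence cut by over half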;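 further: luciferase reports HSF-1 transcriptional activity via heat shock element; 0% = median of DMSO wells and -100% = zero luminescence signal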
Numbers without * were called inactive; / = no result given.

SMILES	HSF-1 act	HKDC1 inhibitor	HSP90 refold inh	Hsp70 activator	TbHK1 inh	HSF1 inh
CCCCN(C(=O)c1cc(CC)c(C)s1)c1c(N)n(CCC)c(=O)[nH]c1=O	5	1	/	/	/	-1
Cn1cc([N+](=O)[O-])c(C(=O)Nc2ccc(C3CCCCC3)cc2)n1	75*	-2	0	0	-1	94
O=C(c1ccco1)c1coc2c1cc(O)c1ccccc12	68*	5	-1	0	-4	36
CCOc1ccc(N(Cc2ccc(C(=O)O)cc2)S(=O)(=O)c2ccc(C)cc2)cc1	8	-1	-6	/	/	3
O=C(/C(=C(\[O-])c1ccccc1)[n+]1ccc2ccccc2c1)c1ccc(Cl)cc1	-66	15	2	0	-6	-57*
O=C(Nc1cc(-c2nc3ncccc3o2)ccc1Cl)c1ccc([N+](=O)[O-])o1	110*	-1	4	/	/	78
CCc1cc[n+](CC(=O)Nc2ccc(Cl)cc2Cl)cc1	-77	1	1	0	4	-72*
CC(C)c1ccc(/C=C/C(=O)N2CCCCCC2)cc1	27	3	0	-1	-2	13
CN(CCO)c1nc(N)c(C#N)c(CC#N)c1C#N	23	7	4	/	-42	3
COc1cccc(CSc2nnc(CSc3nc4nc(C)cc(C)n4n3)s2)c1	-2	34	1	0	-1	0
CC1CC(C)CN(C(=O)COC(=O)c2nn(C)c(=O)c3ccccc23)C1 (centres undefined)	12	-1	/	/	/	6
Cn1cc(C(=O)c2ccccc2)cc1-c1nc2ccccc2n1C	-40	1	-1	0	-14	-27
O=C(Cc1ccccc1)Nc1ccc(NC(=O)c2ccco2)cc1Cl	-63	-4	9	/	/	-56*
COc1cccc(CNC(=O)c2cc(S(=O)(=O)N3CCOCC3)cn2C)c1	0	-2	1	/	/	-1
Cc1ccc(-c2noc(/C=C/c3ccccc3)n2)cc1	69*	-6	-2	0	1	35
Cc1ccc(NC2OC(C(O)CO)C(O)C2O)cc1[N+](=O)[O-] (centres undefined)	-2	2	-1	0	-5	-2
CCOC(=O)c1ccc(Oc2nc(NC)nc(Nc3ccccc3)n2)cc1	-68	18	4	0	-4	-57*
O=C(CSc1nccn(-c2ccc(F)c(F)c2)c1=O)NC1CCCC1	62*	-3	/	/	/	23
COC(=O)[C@@]1(Cc2ccccc2)[C@H]2C(=O)N(C)C(=O)[C@H]2[C@H]2CN=C(SC)N21	/	2	/	/	/	/
Cc1cccc(OCCNC(=O)CCNS(=O)(=O)c2ccc3ccccc3c2)c1	/	1	/	/	/	/
CC1Cc2ccccc2N1C(=O)COC(=O)Cc1ccc(F)cc1 (centres undefined)	-7	-5	/	/	/	3
COc1cc(/C=C/C(=O)OCC(=O)NCc2ccco2)ccc1O	-5	-2	/	/	/	-2
COc1cc2nc(CSc3nc(-c4ccc(F)cc4)cs3)[nH]c(=O)c2cc1OC	67*	-13	2	0	-1	21
Cc1c(C)n(Cc2ccccc2)c2ccc(C(=O)O)cc12	30	-5	/	/	/	2
O=c1cc(-c2ccc(F)cc2)[nH][nH]1	33	-8	17*	0	1	20
SMILES	HSF-1 act	HKDC1 inhibitor	HSP90 refold inh	Hsp70 activator	TbHK1 inh	HSF1 inh
CCOC(=O)c1c(-c2ccccc2)cn2c(C)cc(C)nc12	59*	13	-2	0	-9	24
O=C(Nc1cc(Cl)ccc1O)c1snnc1-c1ccccc1	-7	1	-3	0	-3	-1
COc1cc(/C=N/N2CCN(C3c4ccccc4-c4ccccc43)CC2)cc(OC)c1OC	103*	12	2	0	-17	48
C#CCOCCOCCOCCNc1nc(N2CCOCC2)nc(N2CCN(C(=O)Cn3cc(CCCCN)nn3)CC2)n1	/	-6	/	/	/	/
COc1ccc(-n2ncc3c(N4CCC(C)CC4)ncnc32)cc1	-19	2	29*	/	/	-16
COCCn1c(C)cc(C(=O)CSc2nc3ccccc3o2)c1C	22	-1	1	0	5	12
Fc1ccc(Cn2ccc(-c3cnc(-c4ccccc4)s3)n2)cc1	62*	4	-3	0	-12	39
CSCCC(NC(=O)COc1ccccc1)C(=O)N(C)Cc1cccc(F)c1 (centres undefined)	/	-2	/	/	/	/
C/C(=N\NS(=O)(=O)c1ccccc1)c1ccc2c(c1)OCCO2	-67	-2	-4	0	28	-56*
COc1cc(-c2nc3ccccc3s2)ccc1O	27	7	3	0	-47	21
CCc1ccc(OCC(=O)NNC(=O)c2nn(CC)c(=O)c3ccccc23)cc1	-1	-4	3	0	-4	-7
O=C(Nc1nc(-c2cccs2)cs1)c1ccc(S(=O)(=O)N2CCCCC2)cc1	-70	-1	1	0	-6	-61*
O=C(Nc1ccncc1)c1ccc2ncsc2c1	-5	-9	/	/	/	-14
O=C1CC(c2ccccc2)CC(O)=C1C=Nc1ccccc1Cl (centres undefined)	6	1	2	0	0	12
O=c1c2sccc2nc(SCc2ccc([N+](=O)[O-])cc2)n1Cc1ccccn1	59*	-7	2	0	-6	19
CCOC(=O)C1(C(=O)OCC)NC(=O)CC1CC(C)C (centres undefined)	/	-3	/	/	/	/
Cc1cc(C)c(NN=c2c(=O)c3ccccc3c2=O)c(C)c1	67*	-9	5	0	-8	25
CC1CCN(C(=O)CCC(=O)Nc2nnc(C(F)(F)F)s2)CC1	-18	4	-5	/	/	6
C/C(=N\NC(=O)c1csc(C)c1C)c1ccco1	63*	-1	-5	0	-6	46
Cc1nn(-c2cccc(C(F)(F)F)c2)c(Cl)c1/C=N/Nc1cccc(C(=O)O)c1	-78	-3	11	0	29	-73*
O=C(CSc1nnnn1Cc1ccccc1)NC1CCCCC1	7	-12	0	0	-9	-3
N=c1c(C(=O)NCC2CCCO2)cc2c(=O)n3ccccc3nc2n1Cc1ccc(Cl)cc1 (centres undefined)	57*	1	-3	/	/	8
CC(C)[C@H](NC(=O)c1ccco1)C(=O)NCc1ccccc1	-18	-5	5	/	/	-7
COc1cc(C)cc(C(=O)C=Cc2ccccc2)c1O	/	14	/	/	/	/
S=C(NCc1ccco1)N/N=C/c1ccc(Cl)cc1	95*	-3	2	0	-5	35
C/C(=N/OCc1ccc(Br)cc1)c1ccccn1	84*	-6	-2	0	2	22
